According to paper PMC12009964 (Scientific Reports, 2025):

Key:
[1] = system: Hela cells; experiment: DAPI staining assay; assay type: cell-based, human; settings: 5 µM, 24 h, compared to DMSO
Outline: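 HeLa cells (5 × 10^3) seeded in 24-well plates for 24 h, treated 24 h with test compound (1, 2.5 or 5 µM in methods). Fixed in 4% paraformaldehyde 10 min, washed, stained with 300 nM DAPI 15 min in the dark. Nuclear morphology of apoptotic cells examined by fluorescence microscopy.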

[2] = system: ERK1/2; experiment: Z'-LYTE Kinase Assay, Ser/Thr 3 peptide; assay type: biochemical, human; settings: 1.25, 2.5, 5, and 10 µM
Outline: (§1)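 Coupled-enzyme, antibody-free fluorescence kinase assay on HeLa cell lysates (10–100 µg per well). Substrates: Ser/Thr 4 peptide for ERK5, Ser/Thr 3 peptide for ERK1/2. Test compound at 1.25, 2.5, 5 and 10 µM. Coumarin (Ex 400/Em 445 nm) and fluorescein (Ex 400/Em 520 nm) emissions read on a plate reader.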

[3] = system: PCNA expression in Hela cells; experiment: PCNA mRNA expression by quantitative RT-PCR; assay type: cell-based, human; settings: for inhibition rate of the expression of PCNA: Hela cells, qRT-PCR, 5 μM as printed in abstract; for inhibition at 10 µM: Homo sapiens, HeLa, read-out: Inhibition of PCNA expression
[4] = system: Hela cells; experiment: Annexin V/Propidium iodide flow cytometry; assay type: cell-based, human; settings: 5 µM, 24 h
Outline: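 Apoptosis assay: HeLa cells (5 × 10^5) seeded in 6-well plates for 24 h, serum-starved 20 h, then exposed to test compound for 24 h (1, 2.5 or 5 µM in methods). Annexin V-FITC/PI kit staining, flow cytometry. Quadrants: lower right early apoptotic, upper right late apoptotic, upper left necrotic. Mean ± SD of three independent experiments.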

[5] = system: AP-1 reporter in HeLa cells; experiment: ERK5-driven AP-1 reporter assay; assay type: cell-based, human; settings: 5 µM
Outline: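 HeLa cells (2 × 10^5 per well, 6-well) transiently lipofected with an AP-1-luc reporter vector carrying six AP-1 response elements. After transfection, cells received 5 µM test compound. AP-1 mRNA measured by RT-PCR (TRIzol RNA, reverse transcription, duplicate real-time reactions), with GAPDH as normaliser and the 2−∆∆Cq method.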

[6] = target: ERK5 (Homo sapiens, UniProt Q13164); experiment: Z'-LYTE Kinase Assay, Ser/Thr 4 peptide; assay type: biochemical; settings: read-out: IC50 against ERK5 (Z'-LYTE kinase assay)
Outline: as §1

Chain of ERK5 (Q13164 2-816): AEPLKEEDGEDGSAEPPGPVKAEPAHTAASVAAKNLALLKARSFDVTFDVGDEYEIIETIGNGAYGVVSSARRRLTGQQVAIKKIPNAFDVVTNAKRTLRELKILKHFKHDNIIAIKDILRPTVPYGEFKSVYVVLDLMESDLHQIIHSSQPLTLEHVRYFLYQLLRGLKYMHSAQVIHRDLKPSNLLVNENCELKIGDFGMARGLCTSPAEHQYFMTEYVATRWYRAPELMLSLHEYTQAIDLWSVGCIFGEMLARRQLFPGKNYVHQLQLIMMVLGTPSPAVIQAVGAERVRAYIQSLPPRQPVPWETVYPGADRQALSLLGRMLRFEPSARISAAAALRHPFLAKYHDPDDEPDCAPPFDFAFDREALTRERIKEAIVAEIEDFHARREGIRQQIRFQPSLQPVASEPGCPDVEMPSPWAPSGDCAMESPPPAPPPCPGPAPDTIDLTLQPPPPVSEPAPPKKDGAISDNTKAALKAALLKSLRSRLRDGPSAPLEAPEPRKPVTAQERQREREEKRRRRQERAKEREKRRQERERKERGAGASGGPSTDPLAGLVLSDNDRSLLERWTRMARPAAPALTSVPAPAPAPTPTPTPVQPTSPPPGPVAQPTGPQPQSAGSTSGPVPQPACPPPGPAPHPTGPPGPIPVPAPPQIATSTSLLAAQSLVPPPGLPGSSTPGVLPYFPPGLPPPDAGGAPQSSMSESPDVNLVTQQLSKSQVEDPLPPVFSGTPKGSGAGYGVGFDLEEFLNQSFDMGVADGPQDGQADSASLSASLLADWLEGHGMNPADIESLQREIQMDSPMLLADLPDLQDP

Row | Compound | apoptosis by DAPI staining [1] | effect on ERK1/2 kinase activity [2] | inhibition rate of the expression of PCNA [3] [%] | increase of late apoptotic events compared with DMSO [4] [%] | expression of AP-1 [5] | IC50 [6] [µM] | inhibition at 10 µM [3] [%]
1 | CC(C)CCOc1cc(C[n+]2c(C(C)C)n(CCC(C)C)c3ccccc32)c(OCCC(C)C)c2ccccc12.[Br-] [4e, 3-((1,4-bis(isopentyloxy)naphthalen-2-yl)methyl)−1-isoamyl-2-isopropyl-1H-benzo[d]imidazol-3-ium bromide] | triggered apoptosis | did not inhibit ERK1/2 kinase activity | 61.1 | 10.8 | significantly decreased | 5.1 | 
2 | COC(C)c1n(CCC(C)C)c2ccccc2[n+]1Cc1cc(OCCC(C)C)c2ccccc2c1OCCC(C)C (stereo not drawn) [4j, 3-((1,4-Bis(isoamyloxy)naphthalen-2-yl)methyl)−1-isoamyl-2-(1-methoxyethyl)−1H-benzo[d]imidazol-3-ium bromide] |  |  |  |  |  |  | 57.4
3 | Cc1cc2c(cc1C)[n+](Cc1cc(OCCC(C)C)c3ccccc3c1OCCC(C)C)cn2CCC(C)C.[Br-] [4k, 3-((1,4-Bis(isoamyloxy)naphthalen-2-yl)methyl)−1-isoamyl-5,6-dimethyl-1H-benzo[d]imidazol-3-ium bromide] | triggered apoptosis | did not inhibit ERK1/2 kinase activity | 70.2 | 14 | significantly decreased | 9 | 70.2
4 | CC(C)CCOc1cc(C[n+]2cn(CCC(C)C)c3cc(Br)c(Br)cc32)c(OCCC(C)C)c2ccccc12 [4m, 3-((1,4-Bis(isoamyloxy)naphthalen-2-yl)methyl)−5,6-dibromo-1-isoamyl-1H-benzo[d]imidazol-3-ium bromide] |  |  |  |  |  |  | 57
